# OX1R antag-1: blocks the human orexin 1 receptor; O43613; CHO/OX1R cells, Fluo-8 calcium fluorescence, orexin A; inhibition, % at 5 µM; 0.43% of 330,000 active;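 active = inhibition above its plate's threshold, mean inhibition of all tested compounds on the plate plus 3 SD, cut at about 37% in these data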;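 note: 0% = orexin A challenge wells and 100% = SB-334867-A antagonist wells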
# TAAR1 ag: agonists of human TAAR1; CHO RD-HGA16 TAAR1, Fluo-8 calcium fluorescence; vehicle wells 0%, saturating PEA agonist 100%; activation, % at 3 µM; 0.99% of 360,000 active; AID 624467;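 active = activation above the mean activation of all test compounds in the run plus 3 SD, cut at about 38% in these data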
#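 System: CHO-derived RD-HGA16 cells with stable Gα16 and human TAAR1 / Times: 17-24 h plating, Fluo-8 75 min 37 °C, 30 min RT / Technique: calcium-sensitive Fluo-8 signal, excitation 470-495, emission 515-575 nm / Measure: % activation relative to PEA EC100 response / Benchmarks: DMSO and PEA EC100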
# OX1R antag-2: antagonists of human orexin 1 receptor (OX1R); 1.8% of 330,000 active; inhibition, % at 6.6 µM; O43613; OX1R-expressing cells, FRET antagonist read-out; in the data active = inhibition mostly above about 38%, no sharp cut-off; inactive = mostly below about 40%;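 note: 0% = agonist challenge alone and 100% = reference antagonist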
# GPR7 antagonist: antagonists of human GPR7 (neuropeptides B/W receptor 1); P48145; GPR7-expressing cells, fluorescence antagonist assay; inhibition, % at 4.4 µM; 1.1% of 290,000 active; in the data active = inhibition above about 16%, passing the limit was not always enough;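 note: cells stimulated with the agonist NPW; 0% = agonist with vehicle and 100% = vehicle without agonist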
# Target sequence (P48145 whole entry, looked up): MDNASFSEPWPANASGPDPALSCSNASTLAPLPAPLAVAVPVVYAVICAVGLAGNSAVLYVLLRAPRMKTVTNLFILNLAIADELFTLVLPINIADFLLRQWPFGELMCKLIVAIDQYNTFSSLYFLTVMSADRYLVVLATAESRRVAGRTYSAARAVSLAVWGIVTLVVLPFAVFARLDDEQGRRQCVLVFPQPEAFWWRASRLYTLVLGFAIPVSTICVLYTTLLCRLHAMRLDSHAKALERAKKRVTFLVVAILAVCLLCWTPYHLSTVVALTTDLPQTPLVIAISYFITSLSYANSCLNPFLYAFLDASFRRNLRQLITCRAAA
# TAAR1 antagonist: human TAAR1 antagonism. 1.5% of 360,000 active. AID 624466. Q96RJ0. inhibition, % at 3 µM. CHO RD-HGA16 TAAR1, Fluo-8 calcium fluorescence, antagonist;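 active = inhibition above a per-plate cutoff, the mean inhibition of test compounds on that plate plus 3 SD, cut at about 49% in these data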;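 note: 0% = DMSO plus EC80 beta-PEA response and 100% = DMSO alone without agonist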
#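 Assay system: CHO-derived RD-HGA16 cells stably expressing human TAAR1 plus Gα16. Timing: 140 s kinetic read after compound, 140 s after agonist. Technique: kinetic Fluo-8 calcium fluorescence measurement. Measure: % inhibition of agonist calcium response.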
# CHO parental Ca: signal in parental CHO cells, OX1R antagonist counter-screen | AID 463079 | 0.63% of 330,000 active | inhibition, % at 5.6 µM | parental CHO-K1, ATP-induced calcium, Fluo-8 fluorescence;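 active = inhibition above that plate's mean sample inhibition plus 3 SD, cut at about 26% in these data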;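 note: 0% = ATP-challenged DMSO wells and 100% = DMSO wells without ATP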
#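 Test system: untransfected parental CHO cell line; also added: ATP stimulus; dosing: 5.6 µM, single dose; signal: calcium-sensitive Fluo-8 fluorescence; measure: percent inhibition of ATP-evoked calcium rise, normalized to controls; benchmarks: low control ATP plus DMSO, high control DMSO only; replication: one well per compound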
# * = called active by the depositor; . = no result given. Sampled rows, rich in hits. Any-hit rate of the full collection: about 4.6%.
SMILES,OX1R antag-1,TAAR1 ag,OX1R antag-2,GPR7 antagonist,TAAR1 antagonist,CHO parental Ca
Cc1ccc(Nc2nc3nonc3[nH]c2=O)cc1Cl,20,5,43,1,-6,28
CC[N+]1=C(C)C(C)(C)c2cc(C)ccc21,70*,2,43,1,17,64*
O=C(O)c1cccc(Nc2cc(Cl)c3nonc3c2[N+](=O)[O-])c1,-6,1,58*,1,-23,-12
CN(C(=O)COC(=O)CSc1ccc([N+](=O)[O-])cc1)c1ccccc1,-13,1,8,.,51*,-12
CCCCCCCn1c2c(c(=N)c3c1CCC3)CCCC2,.,12,.,62*,12,.
Cc1ccc(S(=O)(=O)NC(=O)ON=Cc2ccc3c(c2)OCO3)cc1,.,1,.,.,-7,.
O=[N+]([O-])c1ccc(SN2CCCCC2)c([N+](=O)[O-])c1,.,1,.,.,1,.
O=C(CNc1cccc(S(=O)(=O)N2CCCCCC2)c1)Nc1cccc([N+](=O)[O-])c1,32,9,7,.,56*,-1
NC(CCc1ccccc1)c1csc(Nc2ccc(C(=O)c3ccccc3)cc2)n1 (stereo not given),.,41*,.,.,34,.
CCOC(=O)C1=CCN(S(=O)(=O)c2cccc(Cl)c2)C1c1ccc(Cl)c(Cl)c1 (stereo not given),.,1,.,.,17,.
O=C(O)c1ccc(/C=N/NC(=O)c2cc3c(ccc4ccccc43)o2)cc1,-8,0,3,-1,9,5
COc1ccc(NC(=O)c2cc(-c3cc(C)ccc3O)n[nH]2)cc1Cl,4,3,71*,-9,-7,-6
Cc1ccccc1Cn1nc(C)c(NC(=O)C2c3ccccc3Oc3ccccc32)c1C,-2,39*,24,-4,6,-6
COC(=O)c1c(-c2ccc(OC)cc2)oc2ccc(-c3ccc(OC)nc3)cc12,-18,14,11,-7,12,-6
CCCC(=O)Nc1ccc(Cl)c(NC(=O)c2cccnc2Cl)c1,1,39*,16,6,2,7
O=C(CSc1ncccn1)Nc1ccc(Cl)c(S(=O)(=O)N2CCOCC2)c1,-17,0,5,.,-21,-2
COC(=O)CNC(=O)CN(c1ccc(OC)cc1OC)S(=O)(=O)c1ccccc1,7,1,2,.,2,-13
Cc1ccc(S(=O)(=O)N2CCOCC2)cc1NC(=O)c1cc(-c2ccccn2)nc2ccccc12,-32,14,7,-16,49*,-18
Cc1c(C(=O)OCC(=O)N(C)Cc2ccccc2)oc2ccccc12,26,9,60*,.,-21,-12
CCOC(=O)c1c(CSc2ccccc2)oc2ccc(O)cc12,-1,-1,24,-7,10,26*
COc1ccccc1N(CC(=O)NCCSCc1ccccc1)S(=O)(=O)c1ccccc1,.,7,.,.,65*,.
CCN1C(=O)N(C(C)=O)[C@H]2C[C@H](C(=O)N3CCCC3)[C@H](C)[C@H](c3ccccc3)C[C@H]21,.,2,.,.,-26,.
CC(=O)c1cccc(NS(=O)(=O)c2ccc(N/C=C\C(=O)c3ccc(C)cc3)cc2)c1,49*,6,53,7,19,47*
Cc1ccc(N(CC(=O)Nc2ccccc2C(=O)NCc2ccco2)S(=O)(=O)c2ccccc2)cc1C,-3,2,44,-23,14,-6
O=C(OCc1cc(=O)n2c(n1)sc1ccccc12)c1ccc(O)cc1O,-2,0,63*,-3,-8,-17
CC(C)(C)c1ccc(NC(=O)COC(=O)c2ccc3ncsc3c2)cc1,-4,6,4,.,-2,-11
Nc1nc(CSC(=S)N2CCCCC2)nc(Nc2ccccc2)n1,11,16,69*,15,10,-22
CCOc1ccccc1NC(=O)C(Sc1ccccc1)c1ccccc1 (stereo not given),59*,12,37,-21,57*,57*
CN1CCCCC(NC(=O)c2ccc(Cl)cc2Cl)C1=O (stereo not given),.,0,.,.,-3,.

# Compound activity: PubChem BioAssay, The Scripps Research Institute Molecular Screening Center
